# Measurements from ChEMBL document CHEMBL2163317, “Selective inhibition of the tumor marker aldo-keto reductase family member 1B10 by oleanolic acid” (J Nat Prod, 2011).
# Active and inactive are the calls of the source. The calls are words filed in the database; no cut-off is given here.
# How the values were obtained:
# [1] = target: Aldo-keto reductase family 1 member B1 (Homo sapiens, UniProt P15121); test: Inhibition of reductase activity of N-terminal 6His-tagged human recombinant AKR1B1 expressed in Escherichia coli BL21(DE3) assessed as assessed as pyridine-3-aldehyde reduction
# Summary of the method: (§1)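 Forward reductase assay at 25 C with purified recombinant enzyme from E. coli BL21(DE3) pLysS. Buffer was 0.1 M potassium phosphate pH 7.4 with 0.1 mM NADPH and 0.2 mM pyridine-3-aldehyde. Rate read as NADPH absorbance change at 340 nm. IC50 reported as mean of at least three determinations. Selectivity is the AKR1B1 IC50 divided by the AKR1B10 IC50.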
# [2] = target: T1, Aldo-keto reductase family 1 member B10 (Homo sapiens, UniProt O60218); test: Inhibition of reductase activity of N-terminal 6His-tagged human AKR1B10 expressed in Escherichia coli BL21(DE3) assessed as pyridine-3-aldehyde reduction; summary of the method: as §1
# Target sequence in this assay (O60218 whole entry): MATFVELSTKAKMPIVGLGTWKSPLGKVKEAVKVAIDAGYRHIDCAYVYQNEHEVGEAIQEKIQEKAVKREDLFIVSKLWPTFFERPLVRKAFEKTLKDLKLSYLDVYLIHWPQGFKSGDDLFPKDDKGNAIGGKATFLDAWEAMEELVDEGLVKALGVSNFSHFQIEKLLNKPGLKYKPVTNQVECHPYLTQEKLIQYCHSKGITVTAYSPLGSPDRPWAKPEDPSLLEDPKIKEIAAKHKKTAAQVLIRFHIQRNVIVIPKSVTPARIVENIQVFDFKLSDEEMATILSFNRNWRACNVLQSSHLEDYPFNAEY
# Homo sapiens = species: Homo sapiens; test: Selectivity ratio of IC50 for human recombinant AKR1B1 to IC50 for human AKR1B10; summary of the method: as §1
# [3] = target: T1, Aldo-keto reductase family 1 member B10; test: Inhibition of N-terminal 6His-tagged human AKR1B10 overexpressed in human HeLa cells assessed as inhibition of […] at 1 uM pretreated for 2 hrs before [1-14C]farnesol challenge measured after 6 hrs; type: cell-based
# Summary of the method: (§2)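 HeLa cells were transfected with a pGW1 plasmid carrying AKR1B10 cDNA. Culture was DMEM with 10% FBS at 37 C and 5% CO2. Cells were pretreated with inhibitor for 2 h, then incubated with 20 μM [1-14C] labelled substrate for 6 h. Inhibition of farnesal reduction is the mean of duplicate experiments.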
# Target sequence in this assay (O60218 whole entry, looked up): as the sequence (O60218 whole entry) above
# HT-29 [4] = test: Cytotoxicity against human HT-29 cells after 96 hrs by trypan blue exclusion assay; type: functional; conditions: HT-29, 96 h, read-out: LD50 (the source's name)
# HT-29 [5] = test: Cytotoxicity against human HT-29 cells at 30 uM after 96 hrs by trypan blue exclusion assay; type: functional, cell-based
# DNA polymerase beta = DNA polymerase beta (Homo sapiens, UniProt P06746); test: Inhibition of DNA polymerase beta
# HT-29 [6] = test: Inhibition of AKR1B10 mRNA expression in human HT-29 cells at 3 to 30 uM after 24 hrs by RT-PCR analysis; type: functional, cell-based
# Summary of the method: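 HT29 cells were treated for 24 h with 3, 10 and 30 μM compound. Total RNA was then extracted, and AKR1B10 mRNA was analysed by reverse transcription-PCR.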
# Phospholipase A2 = Phospholipase A2 (Homo sapiens, UniProt P04054); test: Inhibition of phospholipase A2
# Chain of Phospholipase A2 (P04054 whole entry): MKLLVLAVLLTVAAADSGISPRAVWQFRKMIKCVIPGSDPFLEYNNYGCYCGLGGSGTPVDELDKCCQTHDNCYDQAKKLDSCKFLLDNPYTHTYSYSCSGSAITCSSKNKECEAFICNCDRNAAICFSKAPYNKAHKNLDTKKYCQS
# HT-29 [7] = test: Cytotoxicity against human HT-29 cells at 10 uM after 96 hrs by trypan blue exclusion assay; type: functional, cell-based
# HT-29 [8] = test: Cytotoxicity against human mitomycin C-resistant HT-29 cells assessed as growth inhibition after 96 hrs by trypan blue exclusion assay; type: functional, cell-based
# [9] = target: T1, Aldo-keto reductase family 1 member B10; test: Inhibition of N-terminal 6His-tagged human AKR1B10 overexpressed in human HeLa cells assessed as inhibition of […] pretreated for 2 hrs before [1-14C]farnesol challenge measured after 6 hrs; type: cell-based; summary of the method: as §2
# Target sequence in this assay (O60218 whole entry, looked up): as the sequence (O60218 whole entry) above
# [10] = target: T1, Aldo-keto reductase family 1 member B10; test: Competitive inhibition of dehydrogenase activity of N-terminal 6His-tagged human AKR1B10 expressed in Escherichia coli BL21(DE3) assessed as NADP+-linked geraniol oxidation
# Target sequence in this assay (O60218 whole entry): as above
# [11] = target: Aldo-keto reductase family 1 member B10 (Homo sapiens, UniProt O60218, Q303S); test: Competitive inhibition of dehydrogenase activity of N-terminal 6His-tagged human AKR1B10 Q303S mutant expressed in Escherichia coli BL21(DE3) assessed as NADP+-linked geraniol oxidation
# Chain of Aldo-keto reductase family 1 member B10 (Homo sapiens, UniProt O60218, Q303S) (O60218 whole entry Q303S): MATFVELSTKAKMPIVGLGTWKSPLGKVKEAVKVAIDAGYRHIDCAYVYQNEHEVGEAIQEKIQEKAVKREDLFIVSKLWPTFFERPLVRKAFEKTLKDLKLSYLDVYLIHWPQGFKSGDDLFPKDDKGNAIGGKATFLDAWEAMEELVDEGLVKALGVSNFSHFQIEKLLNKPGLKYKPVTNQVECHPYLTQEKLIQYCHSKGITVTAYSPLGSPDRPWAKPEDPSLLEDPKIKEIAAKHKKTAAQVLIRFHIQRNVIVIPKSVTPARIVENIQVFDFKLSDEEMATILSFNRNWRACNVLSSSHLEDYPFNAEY
# [12] = target: Aldo-keto reductase family 1 member B10 (Homo sapiens, UniProt O60218, W220Y); test: Competitive inhibition of dehydrogenase activity of N-terminal 6His-tagged human AKR1B10 W220Y mutant expressed in Escherichia coli BL21(DE3) assessed as NADP+-linked geraniol oxidation
# Chain of Aldo-keto reductase family 1 member B10 (Homo sapiens, UniProt O60218, W220Y) (O60218 whole entry W220Y): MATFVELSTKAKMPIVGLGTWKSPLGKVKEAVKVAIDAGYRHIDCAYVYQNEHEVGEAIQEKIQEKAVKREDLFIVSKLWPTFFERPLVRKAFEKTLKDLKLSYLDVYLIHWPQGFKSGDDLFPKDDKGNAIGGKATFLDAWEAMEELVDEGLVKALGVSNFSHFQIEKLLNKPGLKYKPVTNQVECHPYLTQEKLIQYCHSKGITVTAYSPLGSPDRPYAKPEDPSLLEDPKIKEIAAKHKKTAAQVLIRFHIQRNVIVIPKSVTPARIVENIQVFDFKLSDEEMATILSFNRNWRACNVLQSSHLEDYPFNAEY
# [13] = target: Aldo-keto reductase family 1 member B10 (Homo sapiens, UniProt O60218, V301L); test: Competitive inhibition of dehydrogenase activity of N-terminal 6His-tagged human AKR1B10 V301L mutant expressed in Escherichia coli BL21(DE3) assessed as NADP+-linked geraniol oxidation
# Chain of Aldo-keto reductase family 1 member B10 (Homo sapiens, UniProt O60218, V301L) (O60218 whole entry V301L): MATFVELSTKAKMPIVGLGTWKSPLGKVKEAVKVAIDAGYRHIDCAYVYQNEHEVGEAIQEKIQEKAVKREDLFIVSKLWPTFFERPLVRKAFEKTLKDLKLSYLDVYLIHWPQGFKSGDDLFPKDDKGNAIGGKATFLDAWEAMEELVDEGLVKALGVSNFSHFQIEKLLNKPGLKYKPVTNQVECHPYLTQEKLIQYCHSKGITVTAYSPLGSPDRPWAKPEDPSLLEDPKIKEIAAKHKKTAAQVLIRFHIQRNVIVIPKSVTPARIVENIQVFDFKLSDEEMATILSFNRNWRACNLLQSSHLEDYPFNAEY
# [14] = target: Aldo-keto reductase family 1 member B10 (Homo sapiens, UniProt O60218, K125L); test: Competitive inhibition of dehydrogenase activity of N-terminal 6His-tagged human AKR1B10 K125L mutant expressed in Escherichia coli BL21(DE3) assessed as NADP+-linked geraniol oxidation
# Chain of Aldo-keto reductase family 1 member B10 (Homo sapiens, UniProt O60218, K125L) (O60218 whole entry K125L): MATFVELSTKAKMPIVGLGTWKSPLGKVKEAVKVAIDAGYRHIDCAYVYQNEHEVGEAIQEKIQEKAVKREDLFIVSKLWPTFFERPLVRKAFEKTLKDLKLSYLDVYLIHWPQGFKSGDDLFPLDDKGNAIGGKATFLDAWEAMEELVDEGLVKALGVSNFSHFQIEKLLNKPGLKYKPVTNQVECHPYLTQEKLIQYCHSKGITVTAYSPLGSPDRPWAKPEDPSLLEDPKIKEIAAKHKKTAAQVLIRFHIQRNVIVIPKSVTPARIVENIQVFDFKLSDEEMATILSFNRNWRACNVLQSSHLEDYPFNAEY
# [15] = target: T1, Aldo-keto reductase family 1 member B10; test: Non-competitive inhibition of reductase activity of N-terminal 6His-tagged human AKR1B10 expressed in Escherichia coli BL21(DE3) assessed as pyridine-3-aldehyde reduction
# Target sequence in this assay (O60218 whole entry, looked up): as the sequence (O60218 whole entry) above
Compound,IC50 [1],IC50 [2],Ratio IC50 (Homo sapiens),also measured
C[C@H]1[C@H](C)CC[C@]2(C(=O)O)CC[C@]3(C)C(=CC[C@@H]4[C@@]5(C)C[C@@H](O)[C@H](O)[C@@](C)(CO)[C@@H]5CC[C@]43C)[C@H]12 [ASIATIC ACID],34 µM,5.9 µM,6,
C=C(C)[C@@H]1CC[C@]2(C(=O)O)CC[C@]3(C)[C@H](CC[C@@H]4[C@@]5(C)CC[C@H](O)C(C)(C)[C@@H]5CC[C@]43C)[C@@H]12 [BETULINIC ACID],11 µM,2 µM,6,
CC1(C)[C@@H](O)CC[C@]2(C)[C@H]3C(=O)C=C4[C@@H]5C[C@@](C)(C(=O)O)CC[C@]5(C)CC[C@@]4(C)[C@]3(C)CC[C@@H]12 [ENOXOLONE],280 µM,4.9 µM,57,inhibition [3]: Active
CC1(C)CC[C@]2(CO)CC[C@]3(C)C(=CC[C@@H]4[C@@]5(C)CC[C@H](O)C(C)(C)[C@@H]5CC[C@]43C)[C@@H]2C1 [ERYTHRODIOL],84 µM,30 µM,3,
C[C@H](CCC(=O)O)[C@H]1CC[C@H]2[C@@H]3CC[C@@H]4C[C@@H](O)CC[C@]4(C)[C@H]3CC[C@]12C [ISOLITHOCHOLIC ACID],,,,Ki [2]: 0.015 µM
CC1(C)CC[C@]2(C(=O)O)CC[C@]3(C)C(=CC[C@@H]4[C@@]5(C)C[C@@H](O)[C@H](O)C(C)(C)[C@@H]5CC[C@]43C)[C@@H]2C1 [MASLINIC ACID],72 µM,0.63 µM,114,
CC1(C)CC[C@]2(C(=O)O)CC[C@]3(C)C(=CC[C@@H]4[C@@]5(C)CC[C@H](O)C(C)(C)[C@@H]5CC[C@]43C)[C@@H]2C1 [OLEANOLIC_ACID],124 µM,,,CC50 (HT-29 [4]): 180 µM; Activity (HT-29 [5]): Active; IC50 (DNA polymerase beta): 3 µM; inhibition [3]: Active; inhibition (HT-29 [6]): inactive; IC50 (Phospholipase A2): 3 µM; Activity (HT-29 [7]): Active; growth inhibition (GI) (HT-29 [8]): Dose-dependent effect
COc1ccc2c(C(=S)N(C)CC(=O)O)cccc2c1C(F)(F)F [TOLRESTAT],,,,Activity (HT-29 [5]): Active; inhibition [9]: Active; Ki [2]: 0.05 µM
C[C@H]1[C@H](C)CC[C@]2(C(=O)O)CC[C@]3(C)C(=CC[C@@H]4[C@@]5(C)CC[C@H](O)C(C)(C)[C@@H]5CC[C@]43C)[C@H]12 [URSOLIC ACID],41 µM,4 µM,10,Ki [10]: 2 µM; Ki [11]: 3.7 µM; Ki [12]: 6 µM; Ki [13]: 2.1 µM; Ki [14]: 2.8 µM; inhibition [15]: Active
